Bioassay records: PubChem BioAssay, several laboratories
NTR1 agonist: activates human neurotensin receptor 1; P30989; NTR1-U2OS beta-arrestin-GFP spot imaging, agonist mode; activation, % at 20 µM; hit rate 0.17% among 330,000; AID 493036;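 active = activation at or above 40% of the spot to cytoplasm intensity ratio, with at least 20 cells analyzed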;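 also: 0% = DMSO without peptide and 100% = 100 nM NTR1 peptide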
Target sequence (P30989 whole entry, looked up): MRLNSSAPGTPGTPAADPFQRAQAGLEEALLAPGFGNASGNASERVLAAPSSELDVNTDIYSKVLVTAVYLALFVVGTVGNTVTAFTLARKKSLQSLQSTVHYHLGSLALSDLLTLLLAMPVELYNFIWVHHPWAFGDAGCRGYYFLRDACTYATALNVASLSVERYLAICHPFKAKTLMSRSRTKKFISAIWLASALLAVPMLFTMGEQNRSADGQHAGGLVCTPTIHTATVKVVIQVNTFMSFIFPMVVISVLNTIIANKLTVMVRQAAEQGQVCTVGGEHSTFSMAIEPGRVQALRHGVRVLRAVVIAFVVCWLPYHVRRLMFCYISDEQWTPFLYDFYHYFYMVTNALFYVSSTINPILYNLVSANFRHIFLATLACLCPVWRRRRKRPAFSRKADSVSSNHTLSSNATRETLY
Granule exo inh: blocks lytic granule exocytosis | hit rate 0.66% among 360,000 | AID 651702 | TALL-104 LAMP-1 surface exposure, flow cytometry; cells stimulated with thapsigargin and PMA | inhibition, % at 10 µM;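 active = inhibition above about 55%, limit read from the data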
MC4R antag cAMP: antagonists of human melanocortin 4 receptor (MC4R); P32245; MC4R-expressing cells, MTII-stimulated cAMP, LANCE TR-FRET; inhibition, % at 6.5 µM; hit rate 0.48% among 360,000;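 active = inhibition above its plate's cutoff, the mean of tested wells on that plate plus 3 SD, cut at about 29% in these data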;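 also: 0% = Melanotan II alone and 100% = Melanotan II plus saturating MCL0020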
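material = U2OS cells stably expressing human melanocortin 4 receptor (MC4R) | also added = Melanotan II challenge | dosing = single nominal compound dose of 6.5 µM | detection = TR-FRET with Eu-cAMP and labeled anti-cAMP, 671 nm | replication = singlicate | timing = compound 30 min, challenge 1 h, detection 1 h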
Bfl-1 A1 inh: inhibitors of the anti-apoptotic protein A1, read as caspase activation; MEF A1-2A-BIM cells, Caspase-Glo 3/7 luminescence, 3 h; percent of clofoctol response, vehicle zero; caspase activation, % (test concentration not listed); hit rate 0.066% among 330,000;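 active = over half of replicate activation scores above 10%, or exactly half above 10 with the replicate mean above 10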
HGIII-sPLA2 inh: Inhibits HGIII-sPLA2 liposome hydrolysis, primary screen | Q9NZ20 | QFRET BODIPY PC-A2 liposome hydrolysis, fluorescence | inhibition, % at 12.2 µM | hit rate 0.56% among 370,000 | AID 743126;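 active = inhibition above mean plus 3 SD of compounds lying within the high and low control bounds, cut at about 19% in these data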;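 also: 0% = median of test compound wells and 100% = no enzyme DMSO wells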
MC4R ag barr: human MC4R agonism via beta-arrestin; P32245; U2OS MC4R beta-arrestin complementation, luminescence; percent of melanotan II response, DMSO zero; activation, % at 8.9 µM; hit rate 0.98% among 360,000; AID 540308;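 active = activation above a per-plate cutoff, the mean activation of sample wells on that plate plus 3 SD, cut at about 8% in these data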
Exocytosis CP01: blocks lytic granule exocytosis | shares compounds with Granule exo inh | TALL-104 cells, LAMP-1 externalization, flow cytometry; stimulated with PMA plus thapsigargin | inhibition, % at 10 µM | hit rate 11% among 1,500 | AID 651954; in the data active = inhibition above about 60%;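 also: 0% = stimulated vehicle wells and 100% = unstimulated wells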
An asterisk follows results filed as active; x = no result shown. The list is not random: actives were taken first. Their share in the collection is about 2.5%.

SMILES	NTR1 agonist	Granule exo inh	MC4R antag cAMP	Bfl-1 A1 inh	HGIII-sPLA2 inh	MC4R ag barr	Exocytosis CP01
CCN1CCN(CCNC(=O)c2ccc(/C=C3/Sc4ccccc4N(Cc4ccccc4C)C3=O)cc2)CC1	x	66.2*	-1.7	x	-19.6	8.9*	28.9
Cc1cc(Br)cc(Cl)c1OCC(=O)N1CCN(C(=O)c2ccco2)CC1	0.4	89.1*	4.9	-0.2	11.1	-2.0	-13.6
O=S(=O)(c1ccc(Cl)c(NC(=S)Nc2cccc(O)c2)c1)N1CCOCC1	0.7	1.3	0.0	0.5	2.5	1.0	x
O=C(CCCc1ccccc1)Nc1cccc([N+](=O)[O-])c1	-0.4	57.0*	-4.6	0.1	-7.3	0.4	-12.7
Cc1c([C@@H]2C[C@H]3CN(Cc4cccc(Cl)c4)C(=O)[C@]34CCCN24)cnn1C	-1.7	78.5*	15.5	-0.8	1.8	-1.3	-3.0
CCOc1cccc(C2c3c(oc4ccccc4c3=O)C(=O)N2c2ccccn2)c1 (stereo unspecified)	6.5	x	x	-0.3	-2.1	x	x
CCN(Cc1ccc(C#CCCO)cc1)CC1CCCN(CCc2cccc(F)c2)C1 (stereo unspecified)	2.3	88.2*	20.3	-0.9	-22.9	2.1	-10.5
CN(c1ccccc1)S(=O)(=O)c1ccc(C(=O)NCCc2ccc(F)cc2)cc1	-2.9	71.7*	0.9	0.0	-5.5	1.5	-4.1
COC(=O)C[C@H]1CC[C@@H]2[C@H](COc3ccc(NS(C)(=O)=O)cc3C(=O)N2C)O1	x	x	x	x	5.2	x	x
CC(C)N(Cc1ccccc1)S(=O)(=O)c1ccc(F)cc1	1.4	64.2*	15.0	0.2	-3.8	0.6	-13.6
COc1cc(F)c(S(=O)(=O)N2CCCN(S(=O)(=O)c3cccc(N)c3)CC2)c(F)c1	x	x	x	x	-10.4	x	x
Cc1cc(C)c2oc(C(=O)N(Cc3ccccc3)c3ccccn3)cc(=O)c2c1	2.0	17.7	22.7	0.3	0.5	-0.5	x
O=C(O)CCCCCCCCCCCNC(=O)NC12CC3CC(CC(C3)C1)C2	0.7	79.6*	7.0	-1.1	4.7	-1.6	-3.1
C=CCOc1ccccc1CN1CCN(CCc2ccccc2)C(CCO)C1 (stereo unspecified)	0.9	58.4*	5.3	-0.9	12.1	-1.6	-15.9
O=C(Nc1nnc([C@H]2C[C@H](O)[C@@H](CO)O2)s1)Nc1ccccc1C(F)(F)F	x	2.5	-3.2	x	-0.9	-0.5	x
COc1ccccc1N(CC(=O)Nc1cccc(C(F)(F)F)c1)S(C)(=O)=O	-1.1	80.1*	9.1	0.1	-9.8	-2.5	-9.7
CCCCNC(=O)O[C@H]1CC[C@@]23CCCN2C(=O)CCC[C@H]3[C@H]1CCC	x	x	x	x	15.9	x	x
CN(C)c1nc(N(C)C)nc(N(C#N)CN2C(=O)c3ccccc3S2(=O)=O)n1	4.2	0.7	8.8	-0.1	-2.5	-1.6	x
Cc1ccccc1CN1[C@@H](C)[C@H](c2ccccc2)Oc2cccc(NCC(C)C)c2S1(=O)=O	x	x	x	x	4.0	x	x
C[C@H](c1ccccc1)N1C[C@@H](COCc2ccccc2)Oc2cc(N3CC[C@H](N(C)C)C3)ccc2S1(=O)=O	x	53.4	x	x	3.0	x	x
Cc1ccc(Nc2nc(C(=O)N3CCC(C(=O)NCc4ccccc4)CC3)cs2)cc1	2.8	65.2*	9.1	1.8	-8.2	-2.5	-4.2
Cc1cc2nc(/C=C/c3cccnc3)[nH]c2cc1C	4.2	57.6*	-25.3	0.9	-0.2	-2.8	-10.6
CC(C)(C)OC(=O)N1CCC2CCN(S(=O)(=O)c3ccccc3)CC21 (stereo unspecified)	x	x	x	x	2.8	x	x
COc1ccc(-c2ccc3c(c2)S(=O)(=O)c2cccc(C(=O)NC4CCCC4)c2C3=O)cc1OC	1.2	-5.2	6.0	0.2	5.4	-0.8	x
COc1ccc(CCC(C)NCc2ccc(C(F)(F)F)cc2)cc1 (stereo unspecified)	-0.4	47.5	4.3	-1.4	17.9	1.7	x
SMILES	NTR1 agonist	Granule exo inh	MC4R antag cAMP	Bfl-1 A1 inh	HGIII-sPLA2 inh	MC4R ag barr	Exocytosis CP01
CCN(CC)CCC(=O)N1C/C(=C/c2ccccc2)C(=O)/C(=C\c2ccccc2)C1	x	78.9*	7.5	x	-7.4	-3.1	30.0
CCCCCc1c(-c2ccc(OC)cc2)ncn1CCc1ccccc1OC	x	67.7*	x	x	-13.3	x	16.6
CCOc1ccccc1CN1CCN(CCCc2ccccc2)CC1CCO (stereo unspecified)	0.6	62.8*	-2.4	0.8	-7.6	-0.7	-11.1
Cc1cccc(NC(=O)Nc2ccccn2)c1C	1.7	-2.9	-1.1	-1.3	-0.8	1.6	x
COc1ccc(OC)c(-c2csc(NC(=O)Cc3ccc(F)cc3)n2)c1	8.8	96.8*	-11.2	-2.4	-15.0	-0.3	-12.3
C[C@H](c1ccccc1)N1C[C@@H](COCc2ccccc2)Oc2cc(N3CC[C@@H](N(C)C)C3)ccc2S1(=O)=O	x	63.0*	x	x	-2.4	x	12.6
c1ccc(CNc2nc(N3CCN(Cc4ccccc4)CC3)nc3ccccc23)cc1	25.2	101.0*	3.3	0.2	-130.3	5.2	24.3
COc1cc2c(cc1OC)C(C)N(CCc1ccc(Cl)cc1)CC2 (stereo unspecified)	1.3	62.1*	11.6	0.8	-4.4	-0.3	-12.3
O=C(Nc1ccc(F)cc1)c1nc[nH]c1C(=O)Nc1ccc([N+](=O)[O-])cc1	2.6	0.4	8.9	0.8	-4.7	-1.6	x
C[C@H](CO)N1C[C@H](C)[C@@H](CN(C)S(=O)(=O)c2ccc(F)cc2)Oc2c(NC(=O)c3ccncc3)cccc2C1=O	x	92.2*	-3.4	x	-0.1	0.3	-15.9
CN1CCN(c2c([N+](=O)[O-])cnc3ccccc23)CC1	-0.4	10.5	1.1	-0.3	2.3	-2.3	x
c1ccc(CC2CCN(c3ncnc4sccc34)CC2)cc1	x	63.1*	8.3	x	-3.2	-1.6	-10.8
COc1ccccc1N(CC(=O)Nc1ccc2c(c1)OCCO2)S(=O)(=O)c1ccc(C)cc1	0.1	73.4*	25.6	0.1	0.2	1.6	-9.5
CN(CC1CCN(CCc2cccc(C(F)(F)F)c2)CC1)C(=O)c1ccccc1	-0.5	56.1*	0.2	1.5	5.3	-2.1	-12.1
OC(c1ccccc1)(c1ccccc1)C1CCN(CCCOc2ccncc2)CC1	x	x	x	x	-16.7	x	x
COCCNC(=S)N(CCc1c(C)[nH]c2ccc(F)cc12)Cc1ccco1	7.7	62.8*	-0.8	1.3	-6.3	0.1	-13.7
COc1ccccc1N(CC(=O)NCCc1ccccc1)C(=O)CCC(=O)Nc1cc(C)ccn1	-1.4	62.2*	-2.6	0.7	-3.4	-0.3	-14.2
CCN1C(=O)c2cccc3c(S(=O)(=O)N4CCCC4C(=O)O)ccc1c23 (stereo unspecified)	-0.2	59.5*	1.6	0.0	-1.0	-1.6	-12.8
